Measured values from ChEMBL document CHEMBL1687889, “Antitumor agents. 284. New desmosdumotin B analogues with bicyclic B-ring as cytotoxic and antitubulin agents” (J Med Chem, 2011).
Calls of active or inactive are those of the source. No cut-off for these calls is given here.

Assays:
[1] = system: PC-3; experiment: Antiproliferative activity against human PC3 cells after 3 days by sulforhodamine B assay; type: functional; conditions: PC-3, 72 h
[2] = Antiproliferative activity against human KBVIN cells after 3 days by sulforhodamine B assay; type: functional; conditions: 72 h
Method in brief: (§1)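 Cells grown in RPMI-1640 with 25 mM HEPES, 0.25% sodium bicarbonate, 10% FBS and 100 μg/mL kanamycin. Exposed to compound for 3 days, with at most 0.5% v/v DMSO. Attached cells fixed in cold 50% TCA, stained with 0.4% sulforhodamine B, and the bound dye solubilized. A562 read. GI50 is the concentration giving a 50% absorbance drop versus untreated cells.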

[3] = system: HCT-8; experiment: Antiproliferative activity against human HCT8 cells after 3 days by sulforhodamine B assay; type: functional; conditions: HCT-8, 72 h; method in brief: as §1
[4] = system: HepG2; experiment: Antiproliferative activity against human HepG2 cells after 3 days by sulforhodamine B assay; type: functional; conditions: HepG2, 72 h
Method in brief: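 Sulforhodamine B assay over 3 days in culture, with at most 0.5% v/v DMSO. Attached cells fixed in cold 50% TCA, stained with 0.4% SRB, and the dye solubilized. Absorbance read at 562 nm. GI50 is the concentration causing a 50% fall in absorbance relative to untreated cells.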

[5] = system: KB; experiment: Antiproliferative activity against human KB cells after 3 days by sulforhodamine B assay; type: functional; conditions: 72 h; method in brief: as §1
[6] = system: DU-145; experiment: Antiproliferative activity against human DU145 cells after 3 days by sulforhodamine B assay; type: functional; conditions: DU-145, 72 h
[7] = system: A549; experiment: Antiproliferative activity against human A549 cells after 3 days by sulforhodamine B assay; type: functional; conditions: A549, 72 h; method in brief: as §1
[8] = system: HepG2; experiment: Antiproliferative activity against human HepG2 cells at 20 ug/ml after 3 days by sulforhodamine B assay; type: functional, cell-based
[9] = system: PC-3; experiment: Antiproliferative activity against human PC3 cells at 20 ug/ml after 3 days by sulforhodamine B assay; type: functional, cell-based
[10] = system: A549; experiment: Antiproliferative activity against human A549 cells at 20 ug/ml after 3 days by sulforhodamine B assay; type: functional, cell-based
[11] = system: KBVIN; experiment: Antiproliferative activity against human KBVIN cells at 20 ug/ml after 3 days by sulforhodamine B assay; type: functional, cell-based
[12] = system: KB; experiment: Antiproliferative activity against human KB cells at 20 ug/ml after 3 days by sulforhodamine B assay; type: functional, cell-based
[13] = system: MCF7; experiment: Antiproliferative activity against human MCF7 cells at 20 ug/ml after 3 days by sulforhodamine B assay; type: functional, cell-based
[14] = system: HCT-8; experiment: Antiproliferative activity against human HCT8 cells at 20 ug/ml after 3 days by sulforhodamine B assay; type: functional, cell-based
[15] = system: MCF7; experiment: Antiproliferative activity against human MCF7 cells after 3 days by sulforhodamine B assay; type: functional; conditions: MCF7, 72 h
[16] = Inhibition of tubulin assembly after 20 mins by turbidimetric assay; conditions: read-out: IC50
Method in brief: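 Turbidimetry at 350 nm. 10 μM (1.0 mg/mL) tubulin preincubated with compound for 15 min at 30 °C without GTP, then chilled, and 0.4 mM GTP added. Turbidity followed for 20 min at 30 °C after a temperature jump from 0 °C. IC50 is the concentration halving the turbidity increase relative to control.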

[17] = Displacement of [3H]colchicine from tubulin at 5 uM for 10 mins
Method in brief: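 1.0 μM tubulin incubated with 5.0 μM [3H]colchicine and 5.0 μM inhibitor for 10 min at 37 °C, when control samples reach about 40–60% of maximal colchicine binding. Result given as percent inhibition of colchicine binding.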

Compound	GI50 [1] [µM]	GI50 [3] [µM]	GI50 [4] [µM]	GI50 [5] [µM]	GI50 [6] [µM]	GI50 [7] [µM]	GI50 [15] [µM]	IC50 [16] [µM]	inhibition [17] [%]	GI50 [2] [µM]	Activity [8]	Activity [9]	Activity [10]	Activity [11]	Activity [12]	Activity [13]	Activity [14]
CCC1=C(O)c2c(oc(-c3c4ccccc4cc4ccccc34)cc2=O)C(CC)(CC)C1=O											inactive	inactive	inactive	inactive	inactive	inactive	inactive
CCC1=C(O)c2c(oc(-c3c(OC)c(OC)cc4ccccc34)cc2=O)C(CC)(CC)C1=O										35.7			inactive		inactive		inactive
CCC1=C(O)c2c(oc(-c3ccc4c(c3)c3ccccc3n4CC)cc2=O)C(CC)(CC)C1=O											inactive	inactive	inactive	inactive	inactive	inactive	inactive
CC1=C(O)C(C)(C)c2oc(-c3ccccc3)cc(=O)c2C1=O [DESMOTUMOTIN B]										13.5	inactive	inactive	inactive		inactive	inactive	inactive
CCC1=C(O)c2c(oc(-c3ccc(OC)c4ccc(OC)cc34)cc2=O)C(CC)(CC)C1=O											inactive	inactive	inactive	inactive	inactive	inactive	inactive
CCC1=C(O)c2c(oc(-c3cccc4c3oc3ccccc34)cc2=O)C(CC)(CC)C1=O											inactive	inactive	inactive	inactive	inactive	inactive	inactive

Continued, in another order:

GI50 [1] [µM]	GI50 [3] [µM]	GI50 [4] [µM]	GI50 [5] [µM]	GI50 [6] [µM]	GI50 [7] [µM]	GI50 [15] [µM]	IC50 [16] [µM]	inhibition [17] [%]	Compound	GI50 [2] [µM]	Activity [8]	Activity [9]	Activity [10]	Activity [11]	Activity [12]	Activity [13]	Activity [14]
51.9	19.6	24.8	11.3	21.5	66				CCC1=C(O)c2c(oc(-c3c(OC)ccc4sccc34)cc2=O)C(CC)(CC)C1=O	11.1							
	13.9		6.41		25.6	24.6			CCC1=C(O)c2c(oc(-c3cccc4ccccc34)c(Br)c2=O)C(CC)(CC)C1=O	12	inactive	inactive					
> 25	> 25	> 25	11.2	10.4	> 25				CCC1=C(O)c2c(oc(-c3ccc4sccc4c3)cc2=O)C(CC)(CC)C1=O	> 25							
> 98	93.1	> 98	53.9	> 98	> 98				CCC1=C(O)c2c(oc(-c3csc4ccc(C)cc34)cc2=O)C(CC)(CC)C1=O	> 98							
21.5	3.66	1.02	0.76	1.12	3.17		3.4	52	CCC1=C(O)c2c(oc(-c3c(O)ccc4sccc34)cc2=O)C(CC)(CC)C1=O	0.78							
90.7	2.7	2.03	0.61	3.92	1.35		3.4	38	CCC1=C(O)c2c(oc(-c3c(C)sc4ccccc34)cc2=O)C(CC)(CC)C1=O	0.76							
3.81	11.2	1.9	2.49	0.74	5.84				CCC1=C(O)c2c(oc(-c3cccc4ccsc34)cc2=O)C(CC)(CC)C1=O	0.94							
38	42.2	30.6	26.4	31.7	42.2				CCC1=C(O)c2c(oc(-c3csc4ccc(Br)cc34)cc2=O)C(CC)(CC)C1=O	10.6							
